We go through 11 molecules from ChEMBL document CHEMBL1127475, “Novel amidine-containing peptidyl phosphonates as irreversible inhibitors for blood coagulation and related serine proteases” (J Med Chem, 1994).

The target of test [1] is T1, Serine protease 1 (Bos taurus) (UniProt P00760).
T1 sequence (whole entry): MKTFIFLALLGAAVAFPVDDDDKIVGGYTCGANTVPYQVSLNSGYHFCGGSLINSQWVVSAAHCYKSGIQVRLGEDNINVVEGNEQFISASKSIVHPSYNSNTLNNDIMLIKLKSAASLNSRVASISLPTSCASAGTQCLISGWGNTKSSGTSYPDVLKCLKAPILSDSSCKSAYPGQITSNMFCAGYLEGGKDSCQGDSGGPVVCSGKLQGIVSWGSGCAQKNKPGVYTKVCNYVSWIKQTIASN
As to the kind of experiment: The compound was measured for inhibitory activity against bovine trypsin. The method in brief: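 Inactivation by incubation: enzyme (0.03–2.3 μM) with inhibitor (1.7–420 μM) added from Me2SO (8–12% final) in 0.1 M Hepes, 0.01 M CaCl2, pH 7.5, 25 °C. Aliquots withdrawn over time; residual activity read with Z-Phe-Gly-Arg-NA (100–120 μM) at 410 nm. kobs from ln v0/vt vs time; kobs/[I] typically averaged from duplicate or triplicate runs.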

Test [2] concerns the target Prothrombin (Homo sapiens) (UniProt P00734). The test is described as follows: The compound was measured for inhibitory activity against human thrombin. The method in brief:
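Human thrombin (0.03–2.3 μM) was incubated at 25 °C with inhibitor (1.7–420 μM) in 0.1 M Hepes, 0.5 M NaCl, pH 7.5, 8–12% Me2SO. Residual activity in withdrawn aliquots was measured with Z-Arg-SBzl (80–90 μM) and 4,4'-dithiodipyridine at 394 nm. kobs from ln v0/vt vs time; kobs/[I] typically averaged from duplicate or triplicate experiments.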

The target of test [3] is T2, Coagulation factor XII (Homo sapiens) (UniProt P00748).
T2 sequence (whole entry): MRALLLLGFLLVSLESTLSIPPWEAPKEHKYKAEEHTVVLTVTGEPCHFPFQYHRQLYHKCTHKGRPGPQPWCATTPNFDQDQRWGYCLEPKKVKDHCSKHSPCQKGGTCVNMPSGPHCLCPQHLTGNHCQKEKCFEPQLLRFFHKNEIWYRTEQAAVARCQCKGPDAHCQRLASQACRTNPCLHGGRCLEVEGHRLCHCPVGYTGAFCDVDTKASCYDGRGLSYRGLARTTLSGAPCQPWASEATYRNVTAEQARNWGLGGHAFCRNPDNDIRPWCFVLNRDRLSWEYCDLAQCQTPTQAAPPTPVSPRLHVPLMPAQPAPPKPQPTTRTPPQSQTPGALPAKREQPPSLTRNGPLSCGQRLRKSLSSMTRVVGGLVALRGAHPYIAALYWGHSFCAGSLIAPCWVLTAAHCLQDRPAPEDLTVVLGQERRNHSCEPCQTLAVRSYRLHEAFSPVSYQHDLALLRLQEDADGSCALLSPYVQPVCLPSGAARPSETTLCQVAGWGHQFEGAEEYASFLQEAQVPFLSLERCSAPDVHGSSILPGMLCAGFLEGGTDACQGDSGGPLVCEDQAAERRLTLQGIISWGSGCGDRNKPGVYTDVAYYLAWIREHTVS
The test is described as follows: (§1) The compound was measured for inhibitory activity against human coagulation factor XII. A digest of the protocol: (§2)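 Enzymes (plasma kallikrein and factor XIIa of human origin) at 0.03–2.3 μM were incubated at 25 °C with inhibitor (1.7–420 μM) in 0.1 M Hepes, 0.01 M CaCl2, pH 7.5, 8–12% Me2SO. Timed aliquots were assayed for residual activity with Z-Arg-SBzl (80–90 μM) plus 4,4'-dithiodipyridine, read at 394 nm. Pseudo-first-order kobs came from ln v0/vt vs time; kobs/[I] typically averaged from duplicate or triplicate runs.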

For test [4], the target named is Plasma kallikrein (Homo sapiens) (UniProt P03952). The test is described as follows: The compound was measured for inhibitory activity against human plasma kallikrein. The test is classed as cell-free. The method in brief:
as §2

The target in test [5] is Prothrombin (Bos taurus) (UniProt P00735). The test is described as follows: (§3) The compound was measured for inhibitory activity against bovine thrombin.
Test [6] concerns the target Prothrombin (Homo sapiens) (UniProt P00734). The test is described as follows: The compound was measured for inhibitory activity against human thrombin; NI=No inhibition. A digest of the protocol: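 Human thrombin (0.03–2.3 µM) was incubated with inhibitor (1.7–420 µM, added in Me2SO, 8–12% final) in 0.1 M Hepes, 0.5 M NaCl, pH 7.5, at 25 °C. Timed aliquots were assayed for residual activity with Z-Arg-SBzl (80–90 µM) plus 4,4'-dithiodipyridine at 394 nm. Pseudo-first-order kobs came from ln v0/vt vs time, and kobs/[I] was typically averaged over duplicate or triplicate experiments.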

In test [7] the target is T1, Serine protease 1 (Bos taurus). As to the kind of experiment: The compound was measured for inhibitory activity against bovine trypsin; NI=No inhibition. A digest of the protocol: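 Irreversible inactivation by incubation: enzyme (0.03–2.3 µM) mixed with inhibitor (1.7–420 µM, added in Me2SO, 8–12% final) in 0.1 M Hepes, 0.01 M CaCl2, pH 7.5, at 25 °C. Aliquots were taken over time and residual activity read with Z-Phe-Gly-Arg-NA (100–120 µM) at 410 nm. kobs came from ln v0/vt vs time, and kobs/[I] from the average of duplicate or triplicate runs.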

In test [8] the target is T3, Coagulation factor XII (Bos taurus) (UniProt P98140).
T3 sequence (whole entry): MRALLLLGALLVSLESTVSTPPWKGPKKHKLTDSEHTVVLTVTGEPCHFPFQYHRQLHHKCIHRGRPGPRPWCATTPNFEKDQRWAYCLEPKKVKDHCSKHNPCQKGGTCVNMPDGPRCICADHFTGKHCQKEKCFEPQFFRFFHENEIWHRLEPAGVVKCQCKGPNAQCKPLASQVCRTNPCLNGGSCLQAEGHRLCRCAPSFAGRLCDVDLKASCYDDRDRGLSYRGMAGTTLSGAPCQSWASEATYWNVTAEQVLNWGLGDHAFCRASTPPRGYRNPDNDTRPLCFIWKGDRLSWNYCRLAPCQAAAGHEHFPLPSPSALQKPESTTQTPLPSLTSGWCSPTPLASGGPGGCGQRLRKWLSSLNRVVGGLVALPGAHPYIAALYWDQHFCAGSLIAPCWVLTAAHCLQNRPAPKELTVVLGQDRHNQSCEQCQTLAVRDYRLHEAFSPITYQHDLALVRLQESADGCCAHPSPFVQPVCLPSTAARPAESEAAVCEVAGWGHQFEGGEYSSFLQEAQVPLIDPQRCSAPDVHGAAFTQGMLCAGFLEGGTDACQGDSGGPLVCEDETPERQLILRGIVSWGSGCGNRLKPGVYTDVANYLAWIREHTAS
Described as §1. The method in brief: as §2

For test [9], the target named is Prothrombin (Homo sapiens) (UniProt P00734). The description is as §3.

Active and inactive are the calls of the source. The calls are words filed in the database; no cut-off is given here.

Plasma kallikrein (Homo sapiens), sequence (P03952 20-390 limits assumed): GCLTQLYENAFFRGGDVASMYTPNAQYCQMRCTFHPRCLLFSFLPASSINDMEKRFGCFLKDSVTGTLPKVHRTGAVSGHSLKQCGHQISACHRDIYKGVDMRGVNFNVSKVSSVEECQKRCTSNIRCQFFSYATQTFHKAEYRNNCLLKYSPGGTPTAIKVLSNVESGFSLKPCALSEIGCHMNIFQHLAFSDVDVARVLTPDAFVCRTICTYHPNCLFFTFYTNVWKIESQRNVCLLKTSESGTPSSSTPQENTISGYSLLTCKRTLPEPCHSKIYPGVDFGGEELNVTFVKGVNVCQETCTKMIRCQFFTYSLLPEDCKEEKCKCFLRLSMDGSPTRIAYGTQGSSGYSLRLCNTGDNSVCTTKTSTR
Plasma kallikrein (Homo sapiens), sequence (P03952 391-638 limits assumed): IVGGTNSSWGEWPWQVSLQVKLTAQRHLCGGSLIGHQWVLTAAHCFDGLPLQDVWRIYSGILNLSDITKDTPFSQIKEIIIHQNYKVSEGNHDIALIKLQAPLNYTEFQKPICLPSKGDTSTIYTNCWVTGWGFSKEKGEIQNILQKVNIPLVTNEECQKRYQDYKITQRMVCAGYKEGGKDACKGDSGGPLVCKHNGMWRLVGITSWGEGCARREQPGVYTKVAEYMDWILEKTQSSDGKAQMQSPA

Take `N=C(N)c1ccc(C[C@H](NC(=O)[C@@H]2CCCN2C(=O)[C@@H](N)Cc2ccccc2)P(=O)(Oc2ccccc2)Oc2ccccc2)cc1`: the K obs / 1 in [1] is 50 M⁻¹ s⁻¹; in [2], 54 M⁻¹ s⁻¹.

For `N=C(N)c1ccc(C(NC(=O)[C@@H]2CCCN2C(=O)OCc2ccccc2)P(=O)(Oc2ccccc2)Oc2ccccc2)cc1` (some centres undefined), the K obs / 1 in test [3] worked out at 2.6 M⁻¹ s⁻¹; in test [4], 60 M⁻¹ s⁻¹; in test [5], 70 M⁻¹ s⁻¹; in test [1], 100 M⁻¹ s⁻¹; in [2] it was 20 M⁻¹ s⁻¹.

On to `CC(C)(C)OC(=O)N[C@@H](Cc1ccccc1)C(=O)N1CCC[C@H]1C(=O)N[C@@H](Cc1ccc(C(=N)N)cc1)P(=O)(Oc1ccccc1)Oc1ccccc1`, for which the results for the K obs / 1 in test [1] and in test [2] were 130 M⁻¹ s⁻¹ and 0.7 M⁻¹ s⁻¹, respectively.

As to `N=C(N)c1ccc(C(NC(=O)[C@@H]2CCCN2C(=O)[C@@H](N)Cc2ccccc2)P(=O)(Oc2ccccc2)Oc2ccccc2)cc1` (some centres undefined), the K obs / 1 in test [3] was 2.8 M⁻¹ s⁻¹; in [4], 250 M⁻¹ s⁻¹; in [5], 730 M⁻¹ s⁻¹; in test [1], 110 M⁻¹ s⁻¹; in test [2], 700 M⁻¹ s⁻¹.

For the molecule `N=C(N)c1ccc(C[C@H](NC(=O)OCc2ccccc2)P(=O)(Oc2ccccc2)Oc2ccccc2)cc1`, the results for the K obs / 1 in test [1] and in test [2] were 24 M⁻¹ s⁻¹ and 0.2 M⁻¹ s⁻¹, respectively.

Regarding `N=C(N)c1ccc(C(NC(=O)OCc2ccccc2)P(=O)(Oc2ccccc2)Oc2ccccc2)cc1` (centres undefined), the K obs / 1 in [3] amounted to 20 M⁻¹ s⁻¹; in test [4], 18000 M⁻¹ s⁻¹; in test [5], 170 M⁻¹ s⁻¹; in test [2], 80 M⁻¹ s⁻¹.

Consider `CCOP(=O)(OCC)[C@H](Cc1ccc(C(=N)N)cc1)NC(=O)[C@@H]1CCCN1C(=O)OCc1ccccc1`, for which the “K obs / 1” value in test [6] and in [7] was “inactive” throughout.

In [2], `CC(=O)N[C@H](Cc1ccccc1)C(=O)N1CCC[C@H]1C(=O)N[C@@H](CCCN=C(N)N)P(=O)(Oc1ccccc1)Oc1ccccc1` gave a K obs / 1 of 1200 M⁻¹ s⁻¹.

With `N=C(N)c1ccc(C(NC(=O)CNS(=O)(=O)c2ccc3ccccc3c2)P(=O)(Oc2ccccc2)Oc2ccccc2)cc1` (centres undefined), the K obs / 1 in test [8] worked out at 25 M⁻¹ s⁻¹; in [4] it was 960 M⁻¹ s⁻¹; in [9], 170 M⁻¹ s⁻¹; in test [1], 470 M⁻¹ s⁻¹.

For the molecule `N=C(N)c1ccc(C[C@H](N)P(=O)(Oc2ccccc2)Oc2ccccc2)cc1`, the K obs / 1 amounted to 32 M⁻¹ s⁻¹ in test [1] and 2.2 M⁻¹ s⁻¹ in test [2].

With `CC(C)(C)OC(=O)N[C@@H](Cc1ccccc1)C(=O)N1CCC[C@H]1C(=O)NC(c1ccc(C(=N)N)cc1)P(=O)(Oc1ccccc1)Oc1ccccc1` (some centres undefined), the K obs / 1 in [3] is 52 M⁻¹ s⁻¹; in [4], 160 M⁻¹ s⁻¹; in test [5], 12000 M⁻¹ s⁻¹; in test [1], 2200 M⁻¹ s⁻¹; in [2], 11000 M⁻¹ s⁻¹.
